The target in test [1] is T1, Toll-like receptor 9 (Mus musculus) (UniProt Q9EQU3).
T1 sequence (whole entry): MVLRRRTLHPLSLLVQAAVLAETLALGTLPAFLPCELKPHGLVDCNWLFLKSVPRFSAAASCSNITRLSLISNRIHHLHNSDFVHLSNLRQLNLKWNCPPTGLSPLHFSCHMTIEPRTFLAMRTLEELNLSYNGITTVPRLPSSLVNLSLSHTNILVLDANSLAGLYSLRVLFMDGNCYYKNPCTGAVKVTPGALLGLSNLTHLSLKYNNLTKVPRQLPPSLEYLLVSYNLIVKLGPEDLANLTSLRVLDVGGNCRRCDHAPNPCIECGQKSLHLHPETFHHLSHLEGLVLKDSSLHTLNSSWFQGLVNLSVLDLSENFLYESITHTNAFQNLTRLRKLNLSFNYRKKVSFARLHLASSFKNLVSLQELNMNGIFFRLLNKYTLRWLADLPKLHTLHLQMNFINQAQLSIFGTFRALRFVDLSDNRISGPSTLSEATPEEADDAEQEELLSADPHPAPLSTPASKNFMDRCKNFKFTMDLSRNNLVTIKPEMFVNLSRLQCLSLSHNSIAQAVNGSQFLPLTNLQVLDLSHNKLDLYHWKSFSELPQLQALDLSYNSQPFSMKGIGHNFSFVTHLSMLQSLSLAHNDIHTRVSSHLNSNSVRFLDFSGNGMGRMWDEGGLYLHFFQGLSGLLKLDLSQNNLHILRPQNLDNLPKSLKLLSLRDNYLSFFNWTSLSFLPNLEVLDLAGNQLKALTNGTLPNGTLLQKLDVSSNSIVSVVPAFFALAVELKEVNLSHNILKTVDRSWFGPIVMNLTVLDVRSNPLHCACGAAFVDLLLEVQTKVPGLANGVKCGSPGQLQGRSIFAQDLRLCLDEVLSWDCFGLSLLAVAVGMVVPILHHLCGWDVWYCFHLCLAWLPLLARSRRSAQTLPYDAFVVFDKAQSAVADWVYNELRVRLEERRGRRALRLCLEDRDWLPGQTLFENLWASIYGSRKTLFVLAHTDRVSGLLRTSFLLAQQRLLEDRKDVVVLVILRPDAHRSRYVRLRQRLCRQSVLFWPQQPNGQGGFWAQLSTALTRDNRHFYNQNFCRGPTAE
The test is described as follows: Activation of mouse TLR9 expressed in HEK293 cells assessed as induction of NF-kappaB activity at 1 to 10 ug/ml after 18 hrs by SEAP assay. Type of test: cell-based. A digest of the protocol:
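HEK293 cells stably expressing mouse TLR9 were grown in DMEM with 10% heat-inactivated FBS. At 80% confluence they were transiently transfected with a SEAP reporter plasmid (100 ng/well, lipofectamine) for 6 h. Medium was then replaced and agonists were added for 18 h. Supernatant SEAP was read with QuantiBlue substrate at 620-645 nm. Results are expressed as fold NF-κB activity over PBS control.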

The target of test [2] is T2, Toll-like receptor 9 (Homo sapiens) (UniProt Q9NR96).
T2 sequence (whole entry): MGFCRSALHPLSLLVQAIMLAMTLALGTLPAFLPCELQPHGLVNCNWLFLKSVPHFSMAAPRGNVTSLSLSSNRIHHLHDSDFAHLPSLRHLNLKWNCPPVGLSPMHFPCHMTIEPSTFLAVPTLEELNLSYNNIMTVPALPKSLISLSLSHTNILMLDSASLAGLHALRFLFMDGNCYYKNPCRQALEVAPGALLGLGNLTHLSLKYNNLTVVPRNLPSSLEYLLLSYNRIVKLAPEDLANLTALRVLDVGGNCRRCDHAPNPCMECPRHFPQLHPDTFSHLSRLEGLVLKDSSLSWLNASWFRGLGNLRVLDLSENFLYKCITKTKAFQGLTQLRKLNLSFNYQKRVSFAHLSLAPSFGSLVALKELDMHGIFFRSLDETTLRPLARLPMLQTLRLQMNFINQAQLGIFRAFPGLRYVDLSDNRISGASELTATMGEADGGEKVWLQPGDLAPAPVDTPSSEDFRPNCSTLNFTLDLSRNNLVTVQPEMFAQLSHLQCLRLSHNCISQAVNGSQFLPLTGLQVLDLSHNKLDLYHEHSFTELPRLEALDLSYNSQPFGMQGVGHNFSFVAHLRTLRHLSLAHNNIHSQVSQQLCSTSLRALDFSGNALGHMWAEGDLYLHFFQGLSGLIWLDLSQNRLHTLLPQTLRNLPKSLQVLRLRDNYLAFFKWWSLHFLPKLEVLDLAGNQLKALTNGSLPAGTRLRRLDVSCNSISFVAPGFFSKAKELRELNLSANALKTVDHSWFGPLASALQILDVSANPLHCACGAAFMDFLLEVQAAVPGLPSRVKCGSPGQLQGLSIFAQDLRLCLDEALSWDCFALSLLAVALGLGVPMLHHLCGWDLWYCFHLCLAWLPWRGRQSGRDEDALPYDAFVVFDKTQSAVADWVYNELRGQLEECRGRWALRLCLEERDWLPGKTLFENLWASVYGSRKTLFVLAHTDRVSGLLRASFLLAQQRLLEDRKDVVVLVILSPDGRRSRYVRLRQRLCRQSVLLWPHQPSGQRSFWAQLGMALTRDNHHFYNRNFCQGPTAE
The test is described as follows: Induction of TLR9-mediated immune stimulation in human PBMC assessed as IL1Ralpha production at 2 ug/ml after 24 hrs by luminex multiplex assay (RVb = 0.12 +/- 0.03 ng/ml).

The target in test [3] is T2, Toll-like receptor 9 (Homo sapiens). Kind of test: Induction of TLR9-mediated immune stimulation in human PBMC assessed as IL2R production at 2 ug/ml after 24 hrs by luminex multiplex assay (RVb = 0.02 +/- 0.01 ng/ml).
The target is the same in test [4]. The test is described as follows: Induction of TLR9-mediated immune stimulation in human PBMC assessed as IL6 production at 2 ug/ml after 24 hrs by luminex multiplex assay (RVb = 0.01 ng/ml).
Test [5] has the same target. Kind of test: Induction of TLR9-mediated human B cell proliferation assessed as [3H]thymidine uptake at 2 to 10 ug/ml after 56 hrs by scintillation counting. Type of test: cell-based. A digest of the protocol: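 B cells were purified from human PBMCs (healthy volunteers), about 1 × 10⁵ cells, and stimulated with various agonist concentrations for 56 h. Cells were then pulsed with 0.75 μCi [³H]-thymidine and harvested 16 h later. Incorporation was counted by scintillation and reported as cpm.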

Active and inactive are the calls of the source. The rule behind the calls is not given here.

Consider `Cc1cn([C@H]2C[C@H](OCC(O)COP(=O)(S)O[C@H]3C[C@H](n4cc(C)c(=O)[nH]c4=O)O[C@@H]3COP(=O)(S)O[C@H]3[C@@H](O)[C@H](n4ccc(N)nc4=O)O[C@@H]3COP(=O)(S)O[C@H]3[C@@H](O)[C@H](n4cnc5c(N)ncnc54)O[C@@H]3COP(=O)(S)O[C@H]3[C@@H](O)[C@H](n4cnc5c(N)ncnc54)O[C@@H]3COP(=O)(S)O[C@H]3[C@@H](O)[C@H](n4ccc(N)nc4=O)O[C@@H]3COP(=O)(S)O[C@H]3[C@@H](O)[C@H](n4ccc(N)nc4=O)O[C@@H]3COP(=O)(S)O[C@H]3[C@@H](O)[C@H](n4cnc5c(N)ncnc54)O[C@@H]3COP(=O)(S)O[C@H]3[C@@H](O)[C@H](n4ccc(N)nc4=O)O[C@@H]3COP(=O)(S)O[C@H]3[C@@H](O)[C@H](n4cnc5c(N)ncnc54)O[C@@H]3COP(=O)(S)O[C@H]3[C@@H](O)[C@H](n4ccc(N)nc4=O)O[C@@H]3COP(=O)(S)O[C@H]3[C@@H](O)[C@H](n4cnc5c(N)ncnc54)O[C@@H]3CO)[C@@H](COP(=O)(S)O[C@H]3[C@@H](O)[C@H](n4ccc(N)nc4=O)O[C@@H]3COP(=O)(S)O[C@H]3[C@@H](O)[C@H](n4cnc5c(N)ncnc54)O[C@@H]3COP(=O)(S)O[C@H]3[C@@H](O)[C@H](n4cnc5c(N)ncnc54)O[C@@H]3COP(=O)(S)O[C@H]3[C@@H](O)[C@H](n4ccc(N)nc4=O)O[C@@H]3COP(=O)(S)O[C@H]3[C@@H](O)[C@H](n4ccc(N)nc4=O)O[C@@H]3COP(=O)(S)O[C@H]3[C@@H](O)[C@H](n4cnc5c(N)ncnc54)O[C@@H]3COP(=O)(S)O[C@H]3[C@@H](O)[C@H](n4ccc(N)nc4=O)O[C@@H]3COP(=O)(S)O[C@H]3[C@@H](O)[C@H](n4cnc5c(N)ncnc54)O[C@@H]3COP(=O)(S)O[C@H]3[C@@H](O)[C@H](n4ccc(N)nc4=O)O[C@@H]3COP(=O)(S)O[C@H]3[C@@H](O)[C@H](n4cnc5c(N)ncnc54)O[C@@H]3CO)O2)c(=O)[nH]c1=O` (stereo not given in full), for which the result in test [1] and in test [5] was Active. For the same compound, the Activity was 5.47 ng/mL in test [2], 0.06 ng/mL in test [3] and 0.02 ng/mL in test [4].
